Published values gathered from unrelated publications.
Compare with care: the assays were run in different laboratories.
Target: Testis-specific serine/threonine-protein kinase 3 (TSSK3, Homo sapiens, UniProt Q96PN8)
One construct used (Q96PN8 1-268): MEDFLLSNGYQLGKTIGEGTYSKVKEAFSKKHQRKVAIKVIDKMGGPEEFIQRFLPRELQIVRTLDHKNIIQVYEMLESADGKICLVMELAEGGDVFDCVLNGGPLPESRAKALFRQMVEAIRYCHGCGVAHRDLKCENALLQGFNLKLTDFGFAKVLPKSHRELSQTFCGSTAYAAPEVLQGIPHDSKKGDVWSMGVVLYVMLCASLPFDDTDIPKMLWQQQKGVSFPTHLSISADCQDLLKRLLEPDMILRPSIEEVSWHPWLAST

Compound | test | conditions | remaining binding [%]
O=C(NCCCN1CCOCC1)c1ccc(Nc2nccc(-c3cc4ccccc4s3)n2)cc1 | binding, competition with immobilised ligand | 1 µM | 79
COc1cnc(Nc2cccc(S(N)(=O)=O)c2)nc1N1CCN(c2ccccc2)CC1 | binding, competition with immobilised ligand | 1 µM | 97
N[C@@H]1CCN(c2nccc(-c3cnn4ncccc34)n2)C1 | binding | 1 µM | 100
Cc1c(NC(=O)c2cc(C(N)=O)nc3cc(F)ccc23)c(C(F)(F)F)nn1Cc1ccc(C(C)(C)C)cc1 | cell-free assay, competition with immobilised ligand | 1 µM | 100
CN(C)c1nccc(-c2cnc3ncccn23)n1 | binding | 1 µM | 90
Nc1c(C(=O)NCc2ccc(C(=O)NCCCC3CCCCC3)cc2)cnn1-c1ccccc1 | cell-free assay, competition with immobilised ligand | 0.1 µM | 100
CN(CCCC(F)(F)F)c1nccc(-c2cnn3ncccc23)n1 | binding | 1 µM | 85
CC1=C(C#N)[C@@H](c2ccc3[nH]nc(C)c3c2)C(C#N)=C(c2ccc(Cl)cc2)N1 | cell-free assay, competition with immobilised ligand | 1 µM | 100
O=C(c1ccc(Nc2ncc(Cl)c(-c3cc4ccccc4s3)n2)cc1)N1CCC(N2CCCC2)CC1 | binding, competition with immobilised ligand | 1 µM | 85
CCS(=O)(=O)c1cc2cc(C[C@](O)(CC(C)(C)c3ccc(F)cc3C(N)=O)C(F)(F)F)[nH]c2cn1 | cell-free assay, competition with immobilised ligand | 1 µM | 100
O=C(c1ccc(Nc2nccc(-c3cc4ccccc4s3)n2)cc1)N1CCC(N2CCCC2)CC1 | binding, competition with immobilised ligand | 1 µM | 100
C[C@@H](c1ccc(-n2cnc3c(N)ncnc32)cc1)N1CCc2nn(C)c(Cc3ccccc3)c2C1=O | binding, competition with immobilised ligand | 0.1 µM | 70
O=C(Nc1cnc(Oc2ccc(F)cc2)nc1)N1CCc2ncccc2[C@@H]1c1ccc(F)cc1 | cell-free assay, competition with immobilised ligand | 1 µM | 86
FC(F)(F)Oc1cccc(-c2cnc3ccc(-c4ccncc4)nn23)c1 | binding, competition with immobilised ligand | 5 µM | 91
CN(c1nccc(-c2cnn3ncccc23)n1)C1CC1 | binding | 1 µM | 99
O=C(NCC1CCOCC1)c1n[nH]cc1NC(=O)c1c(F)cccc1F | binding, competition with immobilised ligand | 1 µM | 100
CN(C)c1nccc(-c2cnn3ncccc23)n1 | binding | 1 µM | 100
COc1ncc2cc3ccccc3nc2c1C#N | cell-free assay, competition with immobilised ligand | 5 µM | 90
c1cncc(-c2cccc(Nc3nccc(NC4CCCCC4)n3)c2)c1 | binding, competition with immobilised ligand | 10 µM | 86
C[C@H]1CCN(c2nccc(-c3cnn4ncccc34)n2)C1 | binding | 1 µM | 92
COc1cc(-c2cn(C3CCc4c(F)cccc4N(CC(F)(F)F)C3=O)nn2)ccc1-n1cnc(C)c1 (stereo not drawn) | cell-free assay, competition with immobilised ligand | 1 µM | 97
